Measured values taken from ChEMBL document CHEMBL1134359, “Design, synthesis, and evaluation of a novel pyrrolobenzodiazepine DNA-interactive agent with highly efficient cross-linking ability and potent cytotoxicity” (J Med Chem, 2001).

Key:
[1] = test system: A2780cisR; test: (§1) Ratio of IC50 against A2780cisR (cisplatin resistant) to the IC50 of parent; format: functional
[2] = test system: carcinoma cell line; test: (§2) Ratio of IC50 against human ovarian carcinoma cell line (CH1)cisR (cisplatin resistant) to the IC50 of parent; format: functional
[3] = as §1; format: functional
[4] = test system: K562; test: Inhibition of cell growth by 50% in human leukemia cell line (K562) was determined using microculture tetrazolium (MTT) assay.; format: functional, cell-based
Procedure, shortened: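 K562 human leukaemia cells given drug for 1 h; growth then measured by MTT assay; IC50 is the dose giving 50% growth inhibition versus drug-free controls.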

[5] = as §2; format: functional
[6] = test system: Nucleic Acid; test: The concentration of compound required for 50% cross linking of plasmid pBR322 DNA was investigated using an assay involving linear double stranded DNA; format: functional
Procedure, shortened: (§3)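 pBR322 cut with HindIII, dephosphorylated, then 5'-end-labelled with [γ-32P]ATP by T4 kinase; about 10 ng per reaction. Drug at 0.001–10 μM in 25 mM triethanolamine/1 mM EDTA, pH 7.2, 37 °C, 2 h. Stopped, then ethanol-precipitated; strands separated in 30% DMSO at 90 °C for 2 min; run on neutral 0.8% agarose. Autoradiograph read by laser densitometry; XL50 is the dose giving 50% double-stranded (cross-linked) DNA.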

[7] = test system: CH1; test: Inhibition of cell growth in human ovarian carcinoma cell line (CH1-cis-R,cisplatin resistant) using the 96 hour continuous exposure sulforhodamine B (SRB) growth delay assay; format: functional, cell-based; details: CH1cisR
Procedure, shortened: (§4)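 Human ovarian lines seeded in 96-well plates and left to attach overnight. Compounds dissolved in DMSO (20 mM stock), diluted in medium, added to quadruplicate wells at final 2.5 nM–100 μM; continuous exposure 96 h at 37 °C. Cells fixed in 10% TCA, stained with 0.4% SRB, dye taken up in 10 mM Tris, A540 read. IC50 taken relative to 8 untreated wells.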

[8] = test system: SK-OV-3; test: Inhibition of cell growth in human ovarian carcinoma cell line(SKOV-3) using the 96 hour continuous exposure sulforhodamine B (SRB) growth delay assay; format: functional, cell-based; procedure, shortened: as §4
[9] = test system: CH1; test: Inhibition of cell growth in human ovarian carcinoma cell line (CH1) was determined using the 96 hour continuous exposure sulforhodamine B (SRB) growth delay assay.; format: functional, cell-based; details: CH1, 96 h; procedure, shortened: as §4
[10] = test system: Nucleic Acid; test: Concentration of compound required for 50% cross linking of plasmid pBR322 DNA was investigated using an assay involving linear double stranded DNA; format: functional; procedure, shortened: as §3
[11] = test system: A2780; test: Inhibition of cell growth in human ovarian carcinoma cell line (A2780) using the 96 hour continuous exposure sulforhodamine B (SRB) growth delay assay; format: functional, cell-based; procedure, shortened: as §4
[12] = test system: A2780; test: Growth inhibition in human ovarian carcinoma cell line (A2780cisR,cisplatin-resistant) using the 96 hour exposure sulforhodamine B (SRB) growth delay assay; format: functional, cell-based; details: A2780, 96 h; procedure, shortened: as §4
[13] = test system: A2780; test: Inhibition of cell growth in human ovarian carcinoma cell line (A2780cisR,cisplatin-resistant)using the 96 hour continuous exposure sulforhodamine B (SRB) growth delay assay; format: functional, cell-based
Procedure, shortened: (§5)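 Cells seeded in growth medium and allowed to attach overnight, then given drug (20 mM DMSO stock diluted in medium) in quadruplicate wells at final 100 μM to 2.5 nM for 96 h at 37 °C. Fixed with 10% trichloroacetic acid on ice, stained 0.4% sulforhodamine B, dye solubilised in 10 mM Tris base, absorbance 540 nm; IC50 from concentration versus % absorbance against 8 untreated wells.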

[14] = test system: CH1; test: Inhibition of cell growth in human ovarian carcinoma cell line (CH1-cis-R,cisplatin resistant) using the 96 hour exposure sulforhodamine B (SRB) growth delay assay; format: functional, cell-based; procedure, shortened: as §5

Work on CISPLATIN [listing 1 of 2 here] yielded a Ratio [1] of 32 and a Ratio [2] of 6.1.
C=C1C[C@H]2C=Nc3cc(OCCCOc4cc5c(cc4OC)C(=O)N4CC(=C)C[C@H]4C=N5)c(OC)cc3C(=O)N2C1 [SJG-136] gave a Ratio [3] of 1.1, an IC50 [4] of 42.5 nM and a Ratio [5] of 5. It also gave an XL50 [6] of 0.045 µM, an IC50 [7] of 0.6 nM and an IC50 ([8]; Homo sapiens, SK-OV-3, 96 h) of 9.1 nM. The IC50 [9] was 0.12 nM.
With N[C@@H](Cc1ccc(N(CCCl)CCCl)cc1)C(=O)O the XL50 [10] was 20 µM.
COc1cc2c(cc1OCCCOc1cc3c(cc1OC)C(=O)N1CCC[C@H]1C=N3)N=C[C@@H]1CCCN1C2=O [DSB-120] gave a Ratio [3] of 29.2, an IC50 [4] of 250 nM and a Ratio [5] of 0.7. For the same compound, the XL50 [6] was 0.055 µM and the IC50 [7] was 22 nM.
C=C1C[C@H]2C(=O)Nc3cc(OCCCOc4cc5c(cc4OC)C(=O)N4CC(=C)C[C@H]4C(=O)N5)c(OC)cc3C(=O)N2C1 showed a Ratio [3] of 4.4, a Ratio [5] of 3.5 and an IC50 [7] of 2900 nM. It also gave an IC50 ([8]; Homo sapiens, SK-OV-3, 96 h) of 28000 nM, an IC50 ([11]; Homo sapiens, A2780, 96 h) of 2500 nM and an IC50 [9] of 570 nM. For the same compound, the IC50 [12] was 11000 nM.
In the case of CISPLATIN [listing 2 of 2 here], the IC50 [13] is reported as 8400 nM, the IC50 ([8]; sk-ov-3) is reported as 10500 nM and the IC50 ([11]; a2780) is reported as 265 nM. For the same compound, the IC50 [14] was 1100 nM.
